Only some compounds are listed: those with a hit (about 8.4% of all), similar ones and a draw of the others.
tolC growth inh – E. coli tolC mutant growth inhibition; growth inhibition, % at 10 µM (by protocol); AID 573; 65,000 compounds, 2.2% hits; E. coli BW25113 tolC mutant growth, OD615;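 active means growth inhibition at or above a cutoff equal to the mean over every tested compound plus 3 SD, cut at about 60% in these data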;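 further: growth measured after 20 h incubation at 37 °C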
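Test system – E. coli BW25113 ΔtolC::kan, tolC deletion mutant strain · Detection – OD at 615 nm · Buffer or medium – LB with kanamycin 50 µg/mL · Times – 20 h compound exposure of bacteria at 37 °C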
PostGolgi yeast – growth inhibition of a yeast mutant, post-Golgi transport screen | AID 739 | 98,000 compounds, 0.9% hits | post-Golgi transport phenotypic cell assay | inhibition, % at 10 µM;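 further: yeast cells grown in 1536-well plates; yeast grown about 18 h at 30C before absorbance read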
PostGolgi ctrl – yeast control strain growth, post-Golgi counter-screen | efflux-deficient yeast background strain, growth absorbance A615, 16 h | inhibition, % at 10 µM | 98,000 compounds, 5% hits
Cav3 T inh – blocks human Cav3.2 T-type calcium channel; Cav3.2-expressing cells, Fluo-4 calcium fluorescence FDSS; hits give low values; B-score at 10 µM; 100,000 compounds, 4% hits;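 active means single-dose well whose peak fluorescence ratio is a statistical outlier from its plate by either plate-standardised score or position-corrected B-score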
Ecoli WT expand – blocks growth of wild type E. coli BW25113; 98,000 compounds, 0.15% hits; OD600 absorbance; growth inhibition, % at 100 µM;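 active means growth inhibition above about 50% at one test dose, limit read from the data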;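 further: growth measured after 20 h incubation at 37 °C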
Of the large screens only hits and unclear results are named; the others gave an inactive call. Unless noted, no stated cut-off is given here; in the data, active means inhibition above about 30%; inactive means the rest.

FC(F)(F)c1ccc(C2[C@H]3CN(CC4CCCCC4)[C@H](c4ccccc4)C34CC2(c2cccnc2)C4)cc1 (some centres not stated)	none (no result: tolC growth inh, PostGolgi yeast, PostGolgi ctrl, Ecoli WT expand)
COc1ccc2cnn(-c3ccccc3C)c(=O)c2c1OC	none
COc1cccc(NC(=O)CN2C(=O)COc3ccc(Cl)cc32)c1	Cav3 T inh -5.4
N#Cc1cc(-c2ccccc2)c[nH]c1=O	none (no result: tolC growth inh)
CCc1cccc(CC)c1N(COC)C(=O)Cn1ccccc1=N	none (no result: tolC growth inh)
Cc1ccc(-n2c(Cc3ccccc3)nnc2SCC(=O)NNC(=O)Cc2ccccc2)cc1	Cav3 T inh -5.7 (no result: tolC growth inh)
Cc1ccc(C(CC(=O)N2CCCC2)c2ccccc2)c(O)c1C (configuration not stated)	none (no result: Cav3 T inh)
CCCOc1ccc(/C=C/C(=O)Nc2ccc([N+](=O)[O-])cc2)cc1	PostGolgi ctrl 95 (no result: tolC growth inh)
Cc1ccc2ccc(C(Nc3ccccn3)c3ccccc3)c(O)c2n1 (configuration not stated)	none (no result: tolC growth inh)
O=C(CSc1ccc2ccccc2n1)c1ccc2c(c1)OCO2	PostGolgi ctrl 31.6 (no result: tolC growth inh)
N#C/C(C(N)=O)=c1/ccc2c(c1)N1C3=C(CCCC3)CC3CCCCC31N=2 (configuration not stated)	none
c1ccc(-c2nc(N3CCCCCC3)nc(-n3ccnc3)n2)cc1	tolC growth inh 98, PostGolgi yeast 62, PostGolgi ctrl 72
O=C(c1ccc2c(c1)OCCO2)C1CCN(C(=O)c2ccc(F)c(F)c2)CC1	Cav3 T inh -3.9
C[C@H]1CCC[C@@]2(O[C@@H](CCO)C[C@@H](O)[C@@H]2O)O1	none (no result: tolC growth inh, PostGolgi yeast, PostGolgi ctrl, Ecoli WT expand)
O=C(c1cccc(Cl)c1)N(Cc1cccs1)C1CCS(=O)(=O)C1 (configuration not stated)	none
Cc1cccc(N2CCN(C(=O)c3cc4c(C)nc5ccccc5c4o3)CC2)c1C	none (no result: PostGolgi yeast, PostGolgi ctrl, Cav3 T inh, Ecoli WT expand)
CN1CCN(CC(=O)N2CCn3c4c(c5cc(C6CCCCC6)ccc53)CCCC42)CC1 (configuration not stated)	tolC growth inh 100, PostGolgi yeast 53, PostGolgi ctrl 86
CCOc1ccc(CCN2C(=O)C3C4C=CC(C4)C3C2=O)cc1OCC (configuration not stated)	none
O=C(Nc1ccc2c(c1)OCCO2)c1c(F)c(F)c(F)c(F)c1F	none
Cc1nn(-c2ccccc2)c(C)c1/C=N/O	none
c1coc(Cn2c(SCc3nc4ccccc4[nH]3)nnc2-c2cccs2)c1	none
O=C(NC1CC1)c1ccc(CS(=O)(=O)c2c(Cl)cccc2Cl)o1	none
Cc1nnc(NC(=O)CCC(=O)N2CCN(CCc3ccccc3)CC2)s1	none (no result: PostGolgi yeast, PostGolgi ctrl, Cav3 T inh, Ecoli WT expand)
COc1cccc(-n2c(SCC(=O)NCCc3ccccc3)nnc2-c2ccoc2C)c1	Cav3 T inh -8
CN(C)S(=O)(=O)N1CCN(CC(O)COc2ccc3cc(Br)ccc3c2)CC1 (configuration not stated)	PostGolgi ctrl 41
Cc1ccc(-c2noc(CSc3nnc(Cc4ccccc4)n3-c3ccc(Cl)cc3)n2)cc1	PostGolgi ctrl 37, Cav3 T inh -5.4 (no result: tolC growth inh)
COc1ccc(/C=N/n2c(SC)nnc(C(C)(C)C)c2=O)c(OC)c1	none (no result: tolC growth inh)
Cc1occc1-c1nnc(SCC(N)=O)n1Cc1ccccc1	none (no result: tolC growth inh)
COC(=O)c1cccc(C23CC4(C2)[C@H](CN(Cc2cccnc2)[C@@H]4c2ccccc2)C3c2ccc(C(F)(F)F)cc2)c1 (some centres not stated)	none (no result: tolC growth inh, PostGolgi yeast, PostGolgi ctrl, Ecoli WT expand)
O=C(N1CCN(c2ccccn2)CC1)N1c2ccccc2Sc2ccccc21	tolC growth inh 61.9, PostGolgi ctrl 85.1 (no result: Cav3 T inh)
COc1ccc(C2c3c(ncn(CCN4CCOCC4)c3=N)Oc3ccc4ccccc4c32)cc1OC (configuration not stated)	none (no result: tolC growth inh)
COc1ccc(CNC(=O)c2cc(C3CC3)on2)cc1	PostGolgi ctrl 33
CCN1CCCC1CNC(=O)C1CCN(Cc2nc(-c3cccc(Br)c3)oc2C)CC1 (configuration not stated)	none (no result: Cav3 T inh)
CC(=O)Nc1nc(C=C(Cl)Cl)cs1	PostGolgi ctrl 33
C=CCC(=O)OCC(=O)Nc1ccc(Oc2ccccc2)cc1	none (no result: PostGolgi yeast, PostGolgi ctrl, Cav3 T inh, Ecoli WT expand)
O=C(OC1CCc2ccccc2C1=O)c1ccccc1O (configuration not stated)	tolC growth inh 68
Cc1ccc(/C=C(\C#N)c2nc3ccccc3[nH]2)s1	none (no result: tolC growth inh)
NC(=O)c1ccccc1Nc1nc(NCCO)nc(N2CCCC2)n1	none (no result: tolC growth inh, PostGolgi yeast, PostGolgi ctrl, Ecoli WT expand)
Cc1ccc(-n2ncc3c(=O)n(CC(=O)OCc4ccccc4)cnc32)cc1	PostGolgi ctrl 36
Cc1cccc(-n2ncc3c(N4CC(C)CC(C)C4)ncnc32)c1 (configuration not stated)	tolC growth inh 63, PostGolgi ctrl 33 (no result: Cav3 T inh)
c1ccc(Cn2nnc3c(N4CCN(Cc5ccc6c(c5)OCO6)CC4)ncnc32)cc1	tolC growth inh 61
CCCn1c2ccccc2c2nc3ccccc3nc21	tolC growth inh 69.0, PostGolgi ctrl 40.2
CC(=O)Nc1cccc(NC(=O)CSc2ncc(-c3ccc(Cl)cc3)n2Cc2ccco2)c1	tolC growth inh 94, PostGolgi ctrl 37, Cav3 T inh -3.8
C=CCn1c(COc2ccc(Cl)cc2)nnc1SCc1ccc(C#N)cc1	PostGolgi yeast 47, PostGolgi ctrl 41, Cav3 T inh -7.7
Nc1ccccc1-c1nnc(SCc2ccccc2Cl)[nH]c1=O	PostGolgi ctrl 37 (no result: tolC growth inh)
CC(C)(C)N1C(=O)Cc2c1nc(N)c1c(N)nc(N3CCCCC3CO)c(C#N)c21 (configuration not stated)	tolC growth inh 80
O=S(=O)(N1CCCCC1)n1c(Cc2ccccc2)nc2ccccc21	tolC growth inh 100, PostGolgi ctrl 37
Cc1ccc(CN2CCN(CC(=O)NC(C)CCc3ccccc3)C2=O)cc1 (configuration not stated)	Cav3 T inh -5.7 (no result: tolC growth inh)
COc1ccc(CNC(=O)C(=O)NCC2OCCN2S(=O)(=O)c2cccs2)cc1 (configuration not stated)	Cav3 T inh -4.9 (no result: tolC growth inh, PostGolgi yeast, PostGolgi ctrl, Ecoli WT expand)
COc1ccc(CC(=O)OCC(=O)NC(=O)NC23CC4CC(CC(C4)C2)C3)cc1	Cav3 T inh -8 (no result: tolC growth inh)
COc1ccccc1NC(=O)N(Cc1ccco1)Cc1cc2cc(C)cc(C)c2[nH]c1=O	PostGolgi ctrl 67.1, Cav3 T inh -5.11
Cc1ccc(NC(=O)COS(=O)c2ccc(C)cc2)cc1 (configuration not stated)	none
Cc1ccc(NC(=O)C(c2ccc(Cl)cc2)N2CCCCC2)cc1 (configuration not stated)	Cav3 T inh -7 (no result: tolC growth inh)
O=C(CN1CCN(Cc2ccccc2)C1=O)NCc1ccc(Cl)cc1	none
CCCc1cc(=O)[nH]c(SCC(=O)N2CCN(c3ccc(F)cc3)CC2)n1	none
CCn1c(Sc2nc(C)nc3scc(-c4cccs4)c23)n[nH]c1=O	PostGolgi yeast 104, PostGolgi ctrl 102
CCOC(=O)c1ccc2c(c1)nc(SCc1cn3ccsc3n1)n2CC	none
O=C(c1ccco1)N1CCN(c2ncnc3c2[nH]c2ccc(Br)cc23)CC1	tolC growth inh 65 (no result: Cav3 T inh)
CC[N+](CC)(CC)CC(=O)Nc1c(C)cccc1C	none (no result: tolC growth inh, PostGolgi yeast, PostGolgi ctrl, Ecoli WT expand)
COc1ccc(OCC(=O)Nc2ccc3c(c2)nc(CN2CCCC2)n3C)cc1	none (no result: tolC growth inh)
N/C(=N\c1nc2c(c(=O)[nH]1)CCC2)Nc1ccccc1C(F)(F)F	none (no result: tolC growth inh)
COC(=O)c1ccc(OC)c(CSc2nnc(COc3ccc(Cl)cc3)o2)c1	Cav3 T inh -5.8
Cc1[nH]c2ccccc2c1SCCN	none (no result: PostGolgi yeast, PostGolgi ctrl, Ecoli WT expand)
COc1cccc(-c2nn(C)c3sc(C(=O)NCc4ccc(C)cc4)cc23)c1	none (no result: tolC growth inh)
COc1cc(OC)c(C2=NOC(C(=O)NCc3ccc4c(c3)OCO4)C2)cc1Cl (configuration not stated)	none
